Reference: ChEMBL document CHEMBL1142659, “The role of intracellularly released formaldehyde and butyric acid in the anticancer activity of acyloxyalkyl esters” (J Med Chem, 2005)

Key:
Format in all cases: functional, cell-based
[1] = Concentration required for 50% inhibition of human MES-DX5 cell proliferation
Procedure, shortened: (§1)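 Solid-tumour lines (HT-29, PC-3, MES-SA, and its mdr-1/P-glycoprotein-high MES-SA/Dx5 subclone) were seeded at (2.5-5) × 10^3 cells per well. They were exposed to escalating prodrug concentrations for 4 days, then harvested. Proliferation was measured by Hoechst DNA staining, and IC50 values are given in µM.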

MES-SA = test: Concentration required for 50% inhibition of human MES-SA cell proliferation; procedure, shortened: as §1
HL-60 = test: Concentration required for 50% inhibition of human HL-60 cell proliferation
Procedure, shortened: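 HL-60 leukemia cells, including the multidrug-resistant HL-60/MX2 subline with altered topoisomerase II activity, were seeded at (2.5-5) × 10^3 cells per well. They were exposed to escalating prodrug concentrations for 4 days. Proliferation was read by Alamar blue, and IC50 values are given in µM.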

HT-29 = test: Concentration required for 50% inhibition of human HT-29 cell proliferation; procedure, shortened: as §1
PC-3 = test: Concentration required for 50% inhibition of human PC-3 cell proliferation; procedure, shortened: as §1

For `CCCC(=O)OCOC(=O)C(C)(C)C` [AN-9], the IC50 [1] was 46 µM, the IC50 (MES-SA) was 40 µM and the IC50 (HL-60) was 36 µM. The IC50 (HT-29) was 52 µM and the IC50 (PC-3) was 56 µM.
